Reference: ChEMBL document CHEMBL4196073, “The aminopyridine-3,5-dicarbonitrile core for the design of new non-nucleoside-like agonists of the human adenosine A2B receptor” (Eur J Med Chem, 2018)
Calls of active or inactive are those of the source. The calls are words filed in the database; no cut-off is given here.

Legend:
[1] = biological target: T1, Adenosine receptor A1 (Homo sapiens, UniProt P30542); experiment: Displacement of [3H]DPCPX from human adenosine A1 receptor expressed in CHO cell membranes after 90 mins by scintillation counting analysis
T1 sequence (P30542 whole entry): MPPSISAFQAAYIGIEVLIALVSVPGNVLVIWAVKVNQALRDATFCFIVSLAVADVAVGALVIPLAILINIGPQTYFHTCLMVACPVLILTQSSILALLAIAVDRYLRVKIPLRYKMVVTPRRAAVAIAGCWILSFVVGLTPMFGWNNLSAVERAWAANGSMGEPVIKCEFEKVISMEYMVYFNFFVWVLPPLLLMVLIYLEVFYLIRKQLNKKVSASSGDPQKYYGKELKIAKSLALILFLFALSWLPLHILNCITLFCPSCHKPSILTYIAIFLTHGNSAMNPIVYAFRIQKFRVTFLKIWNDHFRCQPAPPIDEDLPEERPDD
Procedure, shortened: (§1)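 Hypotonic-lysed (5 mM Tris HCl, 1 mM EDTA, pH 7.4), 40000 g pelleted hA1-CHO membranes, 50 µg protein/100 µl, with 1 nM [3H]DPCPX, 90 min, 25°C, 50 mM Tris HCl pH 7.4; nonspecific with 1 µM DPCPX; GF/B filtration, scintillation. Ki via Cheng–Prusoff, four assays in triplicate; I% at 1 μM.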

[2] = biological target: T2, Adenosine receptor A2a (Homo sapiens, UniProt P29274); experiment: Displacement of [3H]-ZM241385 from human adenosine A2A receptor expressed in CHO cell membranes at 1 uM after 60 mins by scintillation counting analysis
[3] = biological target: T3, Adenosine receptor A3 (Homo sapiens) (UniProt P0DMS8); experiment: Displacement of [125I]-ABMECA from human adenosine A3 receptor expressed in CHO cell membranes at 1 uM after 120 mins by scintillation counting analysis
T3 sequence (whole entry): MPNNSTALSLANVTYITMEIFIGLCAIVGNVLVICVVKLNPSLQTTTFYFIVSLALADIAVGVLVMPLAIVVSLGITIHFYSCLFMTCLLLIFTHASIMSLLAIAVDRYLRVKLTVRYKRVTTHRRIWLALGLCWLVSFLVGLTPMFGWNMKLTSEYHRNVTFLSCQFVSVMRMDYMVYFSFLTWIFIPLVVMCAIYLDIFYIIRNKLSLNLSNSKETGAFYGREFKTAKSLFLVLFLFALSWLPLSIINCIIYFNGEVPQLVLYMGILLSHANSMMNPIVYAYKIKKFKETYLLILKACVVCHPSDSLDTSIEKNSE
Procedure, shortened: (§2)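 Membranes of hA3-CHO cells, 50 µg protein/100 µl, incubated 120 min at 4°C with 0.5 nM [125I]AB-MECA in 50 mM Tris HCl pH 7.4, 10 mM MgCl2, 1 mM EDTA; 1 µM AB-MECA for nonspecific; filter separation, counted. Ki by Cheng–Prusoff, four assays in triplicate; I% at 1 μM.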

[4] = biological target: T4, Adenosine receptor A2b (Homo sapiens, UniProt P29275); experiment: Agonist activity at human adenosine A2B receptor expressed in CHO cell membranes assessed as induction of cAMP accumulation by AlphaScreen assay; assay type: functional, cell-based
T4 sequence (P29275 whole entry): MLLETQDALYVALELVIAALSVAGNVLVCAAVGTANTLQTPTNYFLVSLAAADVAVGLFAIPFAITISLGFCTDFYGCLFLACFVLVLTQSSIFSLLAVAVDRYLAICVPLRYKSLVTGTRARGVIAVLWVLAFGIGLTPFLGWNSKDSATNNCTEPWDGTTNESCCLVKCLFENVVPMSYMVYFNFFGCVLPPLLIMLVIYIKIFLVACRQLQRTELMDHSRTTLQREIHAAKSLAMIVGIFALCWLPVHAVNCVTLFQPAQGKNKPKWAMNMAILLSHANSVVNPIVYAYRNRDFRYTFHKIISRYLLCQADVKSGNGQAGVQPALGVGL
Procedure, shortened: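 Intact hA2B-transfected CHO cells, trypsin-detached, stimulated in HBSS/5 mM HEPES/0.5 mM Ro 20-1724/0.1% BSA with compound alone at 1 nM–1 μM; cAMP read by AlphaScreen kit; EC50 from four separate assays each in triplicate, mean ± SEM.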

[5] = biological target: T5, Adenosine receptor A2b (Homo sapiens) (UniProt P29275); experiment: Agonist activity at human adenosine A2B receptor expressed in CHO cell membranes assessed as induction of cAMP accumulation at 1 uM by AlphaScreen assay relative to NECA; assay type: functional, cell-based
T5 sequence (whole entry): T4 sequence (P29275 whole entry)
Procedure, shortened: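 Whole adherent hA2B-transfected CHO cells (DMEM/F12, 10% FCS, G418), trypsin-detached, in HBSS with 5 mM HEPES, 0.5 mM Ro 20-1724, 0.1% BSA; test compound at 1 μM alone; cAMP by AlphaScreen; efficacy expressed relative to NECA 1 μM taken as 100%.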

[6] = biological target: T6, Adenosine receptor A3 (Homo sapiens, UniProt P0DMS8); experiment: Displacement of [125I]-ABMECA from human adenosine A3 receptor expressed in CHO cell membranes after 120 mins by scintillation counting analysis; procedure, shortened: as §2
T6 sequence (P0DMS8 whole entry): T3 sequence (whole entry)

[7] = biological target: T5, Adenosine receptor A2b (Homo sapiens); experiment: Antagonist activity at human adenosine A2B receptor expressed in CHO cell membranes assessed as inhibition of NECA-stimulated cAMP accumulation at 1 uM by AlphaScreen assay; assay type: functional, cell-based
Procedure, shortened: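 hA2B-transfected CHO cells in HBSS, 5 mM HEPES, 0.5 mM Ro 20-1724, 0.1% BSA; compound at 1 μM given with NECA 100 nM; cAMP production measured by AlphaScreen.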

[8] = biological target: T7, Adenosine receptor A1 (Homo sapiens) (UniProt P30542); experiment: Displacement of [3H]DPCPX from human adenosine A1 receptor expressed in CHO cell membranes at 1 uM after 90 mins by scintillation counting analysis; procedure, shortened: as §1
T7 sequence (whole entry): T1 sequence (P30542 whole entry)

[9] = biological target: T2, Adenosine receptor A2a; experiment: Displacement of [3H]-ZM241385 from human adenosine A2A receptor expressed in CHO cell membranes after 60 mins by scintillation counting analysis
[10] = organism: Homo sapiens; experiment: Selectivity index, ratio of Ki for human adenosine A1 receptor to EC50 for human adenosine A2B receptor
[11] = organism: Homo sapiens; experiment: Selectivity index, ratio of Ki for human adenosine A2A receptor to EC50 for human adenosine A2B receptor
[12] = organism: Homo sapiens; experiment: Selectivity index, ratio of Ki for human adenosine A3 receptor to EC50 for human adenosine A2B receptor

T2 sequence (P29274 whole entry): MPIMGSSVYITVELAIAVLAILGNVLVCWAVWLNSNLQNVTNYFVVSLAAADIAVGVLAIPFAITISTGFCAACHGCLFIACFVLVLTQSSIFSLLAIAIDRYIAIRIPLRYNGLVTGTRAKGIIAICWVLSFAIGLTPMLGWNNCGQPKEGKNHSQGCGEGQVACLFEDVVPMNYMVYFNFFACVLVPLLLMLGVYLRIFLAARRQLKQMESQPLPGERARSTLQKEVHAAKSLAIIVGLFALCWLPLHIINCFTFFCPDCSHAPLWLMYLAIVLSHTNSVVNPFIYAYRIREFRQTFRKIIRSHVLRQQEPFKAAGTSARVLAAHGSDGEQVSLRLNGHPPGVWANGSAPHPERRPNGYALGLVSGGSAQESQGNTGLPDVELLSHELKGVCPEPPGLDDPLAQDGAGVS

Compound: COC(=O)c1cccc(CSc2nc(N)c(C#N)c(-c3ccc(OCC4CC4)cc3)c2C#N)c1
- Ki [1]: 66 nM
- inhibition [2]: 1%
- inhibition [3]: 4%
- EC50 [4]: 347 nM
- Efficacy [5]: 27%

Compound: C=CCOc1ccc(-c2c(C#N)c(N)nc(SCC(N)=O)c2C#N)cc1
- Ki [1]: 323 nM
- inhibition [2]: 18%
- Ki [6]: 444 nM
- Efficacy [5]: 11%

Compound: N#Cc1c(N)nc(SCC2=NCCN2)c(C#N)c1-c1ccc(OCC2CC2)cc1
- Ki [1]: 483 nM
- inhibition [2]: 14%
- inhibition [3]: 6%
- inhibition [7]: inactive
- Efficacy [5]: 7%

Compound: N#Cc1c(N)nc(SCc2cccc(C(N)=O)c2)c(C#N)c1-c1ccc(OCC2CC2)cc1
- Ki [1]: 83 nM
- inhibition [2]: 25%
- inhibition [3]: 1%
- EC50 [4]: 12.7 nM
- Efficacy [5]: 69%

Compound: N#Cc1c(N)nc(SCc2ncn[nH]2)c(C#N)c1-c1ccc(OCC2CC2)cc1
- Ki [1]: 338 nM
- inhibition [2]: 1%
- inhibition [3]: 1%
- EC50 [4]: 51 nM
- Efficacy [5]: 50%

Compound: C=C(C)COc1ccc(-c2c(C#N)c(N)nc(SCC(N)=O)c2C#N)cc1
- Ki [1]: 872 nM
- inhibition [2]: 31%
- inhibition [3]: 4%
- Efficacy [5]: 2%

Compound: N#Cc1c(N)nc(SCC(N)=O)c(C#N)c1-c1ccc(OCC2CC2)cc1
- inhibition [8]: 31%
- inhibition [2]: 2%
- inhibition [3]: 8%
- EC50 [4]: 31 nM
- Efficacy [5]: 100%

Compound: CNC(=O)CSc1nc(N)c(C#N)c(-c2ccc(OCC3CC3)cc2)c1C#N
- inhibition [8]: 14%
- inhibition [2]: 1%
- inhibition [3]: 3%
- EC50 [4]: 94 nM
- Efficacy [5]: 63%

Compound: N#Cc1c(N)nc(SCc2nc3ccccc3[nH]2)c(C#N)c1-c1ccc(OCC2CC2)cc1
- inhibition [8]: 21%
- inhibition [2]: 6%
- inhibition [3]: 1%
- inhibition [7]: inactive
- Efficacy [5]: 12%

Compound: N#Cc1c(N)nc(SCC(N)=O)c(C#N)c1-c1ccc(OCC2CCC2)cc1
- inhibition [8]: 1%
- inhibition [2]: 5%
- inhibition [3]: 1%
- inhibition [7]: inactive
- Efficacy [5]: 5%

Compound: CCOc1ccc(-c2c(C#N)c(N)nc(SCC(N)=O)c2C#N)cc1
- Ki [1]: 345 nM
- inhibition [2]: 1%
- inhibition [3]: 20%
- EC50 [4]: 38 nM
- Efficacy [5]: 66%

Compound: CCOc1ccc(-c2c(C#N)c(N)nc(SCC(=O)NC)c2C#N)cc1
- Ki [1]: 104 nM
- inhibition [2]: 8%
- Ki [6]: 834 nM
- EC50 [4]: 211 nM
- Efficacy [5]: 48%

Compound: N#Cc1c(N)nc(SCc2nnn[nH]2)c(C#N)c1-c1ccc(OCC2CC2)cc1
- inhibition [8]: 3%
- inhibition [2]: 1%
- inhibition [3]: 1%
- inhibition [7]: inactive
- Efficacy [5]: 25%

Compound: N#Cc1c(N)nc(SCc2ccn[nH]2)c(C#N)c1-c1ccc(OCC2CC2)cc1
- Ki [1]: 552 nM
- inhibition [2]: 2%
- inhibition [3]: 6%
- EC50 [4]: 84 nM
- Efficacy [5]: 48%

Compound: CC(C)COc1ccc(-c2c(C#N)c(N)nc(SCC(N)=O)c2C#N)cc1
- Ki [1]: 603 nM
- Ki [9]: 307 nM
- inhibition [3]: 9%
- Efficacy [5]: 1%

Compound: N#Cc1c(N)nc(SCC(=O)NCO)c(C#N)c1-c1ccc(OCC2CC2)cc1
- inhibition [8]: 10%
- inhibition [2]: 1%
- inhibition [3]: 8%
- EC50 [4]: 182 nM
- Efficacy [5]: 57%

Compound: N#Cc1c(N)nc(SCc2ncc[nH]2)c(C#N)c1-c1ccc(OCC2CC2)cc1
- Ki [1]: 235 nM
- Ki [9]: 764 nM
- Ki [6]: 474 nM
- EC50 [4]: 9.5 nM
- Selectivity Index [10]: 25
- Selectivity Index [11]: 80
- Selectivity Index [12]: 50
- Efficacy [5]: 70%

Compound: CCOc1ccc(-c2c(C#N)c(N)nc(SCc3ccn[nH]3)c2C#N)cc1
- Ki [1]: 21 nM
- inhibition [2]: 4%
- inhibition [3]: 18%
- EC50 [4]: 332 nM
- Efficacy [5]: 34%

Compound: N#Cc1c(N)nc(SCc2cnc[nH]2)c(C#N)c1-c1ccc(OCC2CC2)cc1
- inhibition [8]: 1%
- inhibition [2]: 7%
- inhibition [3]: 1%
- EC50 [4]: 139 nM
- Efficacy [5]: 50%

Compound: CCOc1ccc(-c2c(C#N)c(N)nc(SCc3ncc[nH]3)c2C#N)cc1
- Ki [1]: 8.2 nM
- Ki [9]: 221 nM
- Ki [6]: 85 nM
- EC50 [4]: 11.7 nM
- Efficacy [5]: 62%

Compound: COC(=O)CSc1nc(N)c(C#N)c(-c2ccc(OCC3CC3)cc2)c1C#N
- inhibition [8]: 23%
- inhibition [2]: 1%
- inhibition [3]: 1%
- inhibition [7]: inactive
- Efficacy [5]: 1%

Compound: CC(=O)Nc1ccc(-c2c(C#N)c(N)nc(SCC(N)=O)c2C#N)cc1
- inhibition [8]: 17%
- Ki [9]: 572 nM
- Ki [6]: 742 nM
- EC50 [4]: 164 nM
- Efficacy [5]: 92%

Compound: C=CCOc1ccc(-c2c(C#N)c(N)nc(SCc3ccn[nH]3)c2C#N)cc1
- Ki [1]: 44 nM
- inhibition [2]: 8%
- inhibition [3]: 13%
- inhibition [7]: inactive
- Efficacy [5]: 7%

Compound: N#Cc1c(N)nc2sc(C(N)=O)c(N)c2c1-c1ccc(OCC2CC2)cc1
- inhibition [8]: 19%
- inhibition [2]: 3%
- inhibition [3]: 13%
- Efficacy [5]: 1%

Compound: N#Cc1c(N)nc(SCn2cncn2)c(C#N)c1-c1ccc(OCC2CC2)cc1
- inhibition [8]: 12%
- inhibition [2]: 1%
- inhibition [3]: 1%
- inhibition [7]: inactive
- Efficacy [5]: 1%

Compound: N#Cc1c(N)nc(SCc2cccnc2)c(C#N)c1-c1ccc(OCC2CC2)cc1
- Ki [1]: 67 nM
- Ki [9]: 424 nM
- inhibition [3]: 19%
- Efficacy [5]: 1%

Compound: N#Cc1c(N)nc(SCc2csc(N)n2)c(C#N)c1-c1ccc(OCC2CC2)cc1
- Ki [1]: 140 nM
- inhibition [2]: 1%
- inhibition [3]: 1%
- inhibition [7]: inactive
- Efficacy [5]: 17%

Compound: N#Cc1c(N)nc(SCC(=O)NO)c(C#N)c1-c1ccc(OCC2CC2)cc1
- Ki [1]: 536 nM
- inhibition [2]: 1%
- inhibition [3]: 31%
- Efficacy [5]: 20%
